{"data": "Experimental data collected from several papers", "target": "Serine/threonine-protein kinase Nek6 (NEK6, Homo sapiens, UniProt Q9HC98)"}
{"SMILES": "C[C@@H]1CCN(c2nccc(-c3cnn4ncccc34)n2)C1", "test": "binding", "setting": "1 µM", "remaining binding [%]": 100}
{"SMILES": "O=C(NCCCN1CCOCC1)c1ccc(Nc2nccc(-c3cc4ccccc4s3)n2)cc1", "test": "binding, competition with immobilised ligand", "setting": "1 µM", "remaining binding [%]": 81}
{"SMILES": "COc1ncc2cc3ccccc3nc2c1C#N", "test": "cell-free assay, competition with immobilised ligand", "setting": "5 µM", "remaining binding [%]": 100}
{"SMILES": "O=C(NCC1CCOCC1)c1n[nH]cc1NC(=O)c1c(F)cccc1F", "test": "binding, competition with immobilised ligand", "setting": "1 µM", "remaining binding [%]": 90}
{"SMILES": "CN(CCCC(F)(F)F)c1nccc(-c2cnn3ncccc23)n1", "test": "binding", "setting": "1 µM", "remaining binding [%]": 100}
{"SMILES": "O=C(NCCCN1CCOCC1)c1ccc(Nc2ncc(Cl)c(-c3ccc(Cl)s3)n2)cc1", "test": "binding, competition with immobilised ligand", "setting": "1 µM", "remaining binding [%]": 2.5}
{"SMILES": "CCC(=O)N[C@H]1CC[C@@H](C(=O)N(C)c2ccc(-c3nc4ccccc4o3)cc2)C1", "test": "cell-free assay, competition with immobilised ligand", "setting": "1 µM", "remaining binding [%]": 85}
{"SMILES": "COc1ccnn2ncc(-c3ccnc(N(C)C)n3)c12", "test": "binding", "setting": "1 µM", "remaining binding [%]": 100}
{"SMILES": "O=C(N[C@H]1CCCCC/C=C\\C2C[C@@]2(C(=O)O)NC(=O)[C@@H]2C[C@@H](Oc3ccncc3)CN2C1=O)OC1CCCC1 (stereo partly shown)", "test": "binding, competition with immobilised ligand", "setting": "1 µM", "remaining binding [%]": 87}
{"SMILES": "CN(c1nccc(-c2cnn3ncccc23)n1)C1CC1", "test": "binding", "setting": "1 µM", "remaining binding [%]": 100}
{"SMILES": "CNC(=O)[C@@H]1CC[C@@H](n2c(-c3ccc4cnccc4c3)nc3ccc(C(=O)NCc4cccc(C(N)=O)c4)cc32)C1", "test": "binding, competition with immobilised ligand", "setting": "1 µM", "remaining binding [%]": 97}
{"SMILES": "O=C(c1ccc(Nc2ncc(Cl)c(-c3ccc(Cl)s3)n2)cc1)N1CCC(N2CCCC2)CC1", "test": "binding, competition with immobilised ligand", "setting": "1 µM", "remaining binding [%]": 9.9}
{"SMILES": "CCN1CCN(Cc2ccc(C(=O)Nc3ccc(C)c(Oc4ccc5c(c4)CC(=O)N5)c3)cc2C(F)(F)F)CC1", "test": "binding, competition with immobilised ligand", "setting": "1 µM", "remaining binding [%]": 100}
{"SMILES": "CSc1cccnc1N1CCN(Cc2nc3ccccc3[nH]2)CC1", "test": "cell-free assay, competition with immobilised ligand", "setting": "1 µM", "remaining binding [%]": 98}
{"SMILES": "c1cnn2ncc(-c3ccnc(N4CCC45COC5)n3)c2c1", "test": "binding", "setting": "1 µM", "remaining binding [%]": 94}
{"SMILES": "C[C@@H](c1cccc(C#N)c1)n1cc(Cl)cc(C(N)=O)c1=N", "test": "cell-free assay, competition with immobilised ligand", "setting": "1 µM", "remaining binding [%]": 79}
{"SMILES": "C[C@@H](c1ccc(-n2cnc3c(N)ncnc32)cc1)N1CCc2nn(C)c(Cc3ccccc3)c2C1=O", "test": "binding, competition with immobilised ligand", "setting": "0.1 µM", "remaining binding [%]": 90}
{"SMILES": "N[C@@H]1CCN(c2nccc(-c3cnn4ncccc34)n2)C1", "test": "binding", "setting": "1 µM", "remaining binding [%]": 100}
{"SMILES": "COc1cc(-c2cn(C3CCc4ccccc4N(CC(F)(F)F)C3=O)nn2)ccc1-n1ccc(C)n1 (stereo not shown)", "test": "cell-free assay, competition with immobilised ligand", "setting": "1 µM", "remaining binding [%]": 100}
{"SMILES": "CN(C)c1nccc(-c2cnn3ncccc23)n1", "test": "binding", "setting": "1 µM", "remaining binding [%]": 100}
{"SMILES": "CCc1ccccc1C(=O)Nc1n[nH]c2c(C)c(F)c(C3C(C#N)=C(C)N(C)C(C)=C3C#N)cc12", "test": "cell-free assay, competition with immobilised ligand", "setting": "1 µM", "remaining binding [%]": 75}
{"SMILES": "COc1cnc(Nc2cccc(S(N)(=O)=O)c2)nc1N1CCN(c2ccccc2)C(=O)C1", "test": "binding, competition with immobilised ligand", "setting": "1 µM", "remaining binding [%]": 98}
